Active and inactive are the calls of the source. The calls are words filed in the database; no cut-off is given here.
Legend:
Clathrin heavy chain 1 [1] = biological target: T1, Clathrin heavy chain 1 (Homo sapiens, UniProt Q00610); assay: Inhibition of recombinant GST-tagged clathrin heavy chain (unknown origin) at 100 uM after 1 hr by ELISA
U2OS = assay: Inhibition of clathrin in human U2OS cells assessed as texas red-Tf endocytosis incubated 30 mins prior to texas red-Tf addition measured after 8 mins; assay type: cell-based
How it was run: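 U2OS cells preincubated 30 min with inhibitor (1 to 300 μM) or vehicle, then 4 μg/mL Tf-A594 added for 8 min at 37 °C. Uptake quantified by automated imaging and analysis, ~1200 cells per point. IC50 fitted; reported as mean ±95% CI from three wells.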

Ovis aries [2] = organism: Ovis aries; details: 300 uM
Ovis aries [3] = organism: Ovis aries; assay: Inhibition of phosphotidylserine-stimulated sheep brain dynamin 1 GTPase activity assessed as inhibition of phosphate release from GTP at 100 uM after 30 mins by malachite green reagent method
[4] = Inhibition of phosphotidylserine-stimulated sheep brain dynamin 1 GTPase activity assessed as inhibition of phosphate release from GTP after 30 mins by malachite green reagent method; design: species or system Ovis aries
How it was run: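 Native dynamin I purified from sheep brain (peripheral membrane fraction, GST-Amph2-SH3-sepharose affinity). Dynamin (20 nM) stimulated by 4 μg/mL sonicated phosphatidylserine with compound for 30 min at 37 °C. Buffer: 5 mM Tris-HCl pH 7.4, 10 mM NaCl, 2 mM Mg2+, 1 μg/mL leupeptin, 0.1 mM PMSF, 0.3 mM GTP. Phosphate release read by malachite green.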

Clathrin heavy chain 1 [5] = biological target: T1, Clathrin heavy chain 1; assay: Inhibition of recombinant GST-tagged clathrin heavy chain (unknown origin) after 1 hr by ELISA

T1 sequence (Q00610 whole entry): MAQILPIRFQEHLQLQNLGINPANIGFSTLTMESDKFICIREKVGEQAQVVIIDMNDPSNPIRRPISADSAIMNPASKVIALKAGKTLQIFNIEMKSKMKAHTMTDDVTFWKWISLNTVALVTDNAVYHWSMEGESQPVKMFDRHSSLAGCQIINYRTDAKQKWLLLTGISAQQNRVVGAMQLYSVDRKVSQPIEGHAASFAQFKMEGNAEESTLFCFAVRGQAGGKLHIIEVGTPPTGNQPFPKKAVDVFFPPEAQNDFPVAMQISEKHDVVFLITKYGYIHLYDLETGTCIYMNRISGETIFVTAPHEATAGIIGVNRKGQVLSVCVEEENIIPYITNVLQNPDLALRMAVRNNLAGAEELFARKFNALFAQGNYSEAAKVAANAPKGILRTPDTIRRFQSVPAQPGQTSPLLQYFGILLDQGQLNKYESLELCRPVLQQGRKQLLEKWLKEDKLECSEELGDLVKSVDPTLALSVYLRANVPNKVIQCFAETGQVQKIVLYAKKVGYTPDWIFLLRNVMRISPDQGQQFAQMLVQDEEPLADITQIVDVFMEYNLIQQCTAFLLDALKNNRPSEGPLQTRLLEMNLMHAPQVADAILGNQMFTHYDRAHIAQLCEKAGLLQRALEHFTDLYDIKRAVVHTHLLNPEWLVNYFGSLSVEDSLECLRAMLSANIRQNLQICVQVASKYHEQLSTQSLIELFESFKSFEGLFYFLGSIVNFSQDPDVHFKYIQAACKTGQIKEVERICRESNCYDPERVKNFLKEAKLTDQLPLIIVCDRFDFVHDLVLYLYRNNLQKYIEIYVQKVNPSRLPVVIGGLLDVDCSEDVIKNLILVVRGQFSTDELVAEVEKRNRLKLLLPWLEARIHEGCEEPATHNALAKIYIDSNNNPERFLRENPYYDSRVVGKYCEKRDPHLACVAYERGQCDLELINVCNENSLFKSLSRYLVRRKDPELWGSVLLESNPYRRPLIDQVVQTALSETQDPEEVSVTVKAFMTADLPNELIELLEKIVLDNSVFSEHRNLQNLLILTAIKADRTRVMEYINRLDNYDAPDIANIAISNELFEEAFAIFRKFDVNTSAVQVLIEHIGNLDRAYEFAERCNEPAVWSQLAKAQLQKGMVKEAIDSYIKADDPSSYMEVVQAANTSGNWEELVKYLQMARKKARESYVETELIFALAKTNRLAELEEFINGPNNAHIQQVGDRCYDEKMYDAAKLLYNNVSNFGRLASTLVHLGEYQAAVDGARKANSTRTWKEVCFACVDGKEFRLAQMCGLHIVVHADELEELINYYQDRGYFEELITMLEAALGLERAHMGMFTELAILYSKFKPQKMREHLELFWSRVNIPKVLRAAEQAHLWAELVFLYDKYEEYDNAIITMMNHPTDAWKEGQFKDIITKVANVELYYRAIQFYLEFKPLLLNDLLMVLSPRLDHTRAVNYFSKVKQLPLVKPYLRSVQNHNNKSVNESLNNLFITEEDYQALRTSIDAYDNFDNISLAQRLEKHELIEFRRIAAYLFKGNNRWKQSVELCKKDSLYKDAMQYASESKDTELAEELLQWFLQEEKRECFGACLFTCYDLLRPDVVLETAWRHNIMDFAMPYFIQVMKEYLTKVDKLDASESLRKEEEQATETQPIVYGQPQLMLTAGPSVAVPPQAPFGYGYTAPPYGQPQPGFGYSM

Row | Compound | inhibition (Clathrin heavy chain 1 [1]) | inhibition (U2OS) | further results
1 | Nc1ccc(CN2C(=O)c3cccc4c(Br)ccc(c34)C2=O)cc1 | inactive |  | 
2 | COc1ccc(CN2C(=O)c3cccc4cc(S(=O)(=O)O)cc(c34)C2=O)cc1 |  | inactive | inhibition (Ovis aries [2]): inactive
3 | Nc1ccc(N2C(=O)c3cccc4cc(S(=O)(=O)O)cc(c34)C2=O)cc1 | inactive | inactive | inhibition (Ovis aries [3]): inactive
4 | Nc1ccc(CN2C(=O)c3cccc4cc([N+](=O)[O-])cc(c34)C2=O)cc1 | inactive |  | 
5 | Nc1ccc(CN2C(=O)c3cccc4cc(O)cc(c34)C2=O)cc1 | inactive |  | 
6 | O=C1c2cccc3cc(S(=O)(=O)O)cc(c23)C(=O)N1Cc1ccc(F)cc1 |  | inactive | IC50 [4]: 306 µM
7 | Nc1ccc(CN2C(=O)c3cccc4cc(Br)cc(c34)C2=O)cc1 | inactive |  | 
8 | Nc1ccc(CN2C(=O)c3cccc4cc(N)cc(c34)C2=O)cc1 | inactive |  | 
9 | O=C1c2cccc3cc(S(=O)(=O)O)cc(c23)C(=O)N1Cc1ccc(Br)cc1 |  | inactive | inhibition (Ovis aries [2]): inactive
10 | Nc1ccc(CN2C(=O)c3cccc4cccc(c34)C2=O)cc1 | inactive |  | 
11 | Nc1ccc(CN2C(=O)c3cc([N+](=O)[O-])cc4cc([N+](=O)[O-])cc(c34)C2=O)cc1 | inactive |  | 
12 | O=C1c2cccc3cc(S(=O)(=O)O)cc(c23)C(=O)N1Cc1ccc([N+](=O)[O-])cc1 | inactive | inactive | IC50 [4]: 49 µM
13 | O=C1c2cccc3cc(S(=O)(=O)O)cc(c23)C(=O)N1Cc1ccccc1 |  | inactive | inhibition (Ovis aries [2]): inactive
14 | Nc1ccc(CN2C(=O)c3cccc4c(N)ccc(c34)C2=O)cc1 | inactive |  | 
15 | CN(C)c1ccc(CN2C(=O)c3cccc4cc(S(=O)(=O)O)cc(c34)C2=O)cc1 |  | inactive | inhibition (Ovis aries [2]): inactive
16 | COc1cc2c3c(cccc3c1)C(=O)N(Cc1ccc(N)cc1)C2=O | inactive |  | 
17 | Nc1ccc(CN2C(=O)c3cccc4c([N+](=O)[O-])ccc(c34)C2=O)cc1 | inactive |  | 
18 | Nc1ccc(CN2C(=O)c3cccc4c(S(=O)(=O)O)ccc(c34)C2=O)cc1 | inactive |  | 
19 | Cc1ccc(CN2C(=O)c3cccc4cc(S(=O)(=O)O)cc(c34)C2=O)cc1 |  | inactive | inhibition (Ovis aries [2]): inactive
20 | Nc1ccc(CN2C(=O)c3cccc4c(Cl)ccc(c34)C2=O)cc1 | inactive |  | 
21 | CCCN1C(=O)c2cccc3c(N)c(S(=O)(=O)O)cc(c23)C1=O |  |  | IC50 (Clathrin heavy chain 1 [5]): 120 µM
22 | Nc1ccccc1CN1C(=O)c2cccc3cc(S(=O)(=O)O)cc(c23)C1=O |  | inactive | IC50 [4]: 108 µM
23 | O=C1c2cccc3cc(S(=O)(=O)O)cc(c23)C(=O)N1Cc1ccc(Cl)cc1 |  | inactive | IC50 [4]: 111 µM
24 | O=C1c2cccc3cc(S(=O)(=O)O)cc(c23)C(=O)N1Cc1ccc(O)cc1 |  | inactive | inhibition (Ovis aries [2]): inactive
25 | Nc1ccc(CN2C(=O)c3cccc4cc(S(=O)(=O)O)cc(c34)C2=O)cc1 |  | inactive | inhibition (Ovis aries [3]): inactive
26 | O=C(O)c1ccc(CN2C(=O)c3cccc4cc(S(=O)(=O)O)cc(c34)C2=O)cc1 |  | inactive | IC50 [4]: 185 µM
27 | Nc1cccc(CN2C(=O)c3cccc4cc(S(=O)(=O)O)cc(c34)C2=O)c1 |  | inactive | IC50 [4]: 264 µM
